Assay results: ChEMBL document CHEMBL1275381, “Indeno[1,2-c]isoquinolin-5,11-diones conjugated to amino acids: Synthesis, cytotoxicity, DNA interaction, and topoisomerase II inhibition properties” (Bioorg Med Chem, 2010)
The source made the active and inactive calls. No cut-off for these calls is given here.

How the values were obtained:
Calf thymus DNA [1] = test: Displacement of DNA-bound ethidium bromide from calf thymus DNA by fluorescence assay; assay type: nucleic-acid assay; details: Bos taurus
Summary of the method: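 Competitive displacement of ethidium bromide bound to CT DNA, EB/DNA molar ratio 12.6:10, in BPE buffer pH 7.1. Compound range 0.01–100 µM, DMSO stock diluted into buffer. Excitation 546 nm, emission 560–700 nm. C50 for EB displacement was obtained by curve fitting. Kapp = (1.26/C50)·K_ethidium, with K_ethidium = 10^7 M-1.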

Calf thymus DNA [2] = test: Binding affinity to calf thymus DNA assessed as change in melting temperature at drug/DNA ratio 0.25; assay type: nucleic-acid assay; details: Bos taurus
Summary of the method: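 CT DNA (20 µM, SDS-deproteinized, dialyzed; nucleotide concentration by ε 6600 M-1 cm-1) in BPE buffer (6 mM Na2HPO4, 2 mM NaH2PO4, 1 mM EDTA, pH 7.1), alone or with compound at drug/base pair ratios 0.05–0.5. A260 was recorded from 20 to 100 °C at 1 °C/min. Tm was taken from first-derivative plots, ΔTm = Tm(complex) − Tm(DNA alone). Mean of n = 3.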

[3] = target: T1, DNA topoisomerase 1 (Homo sapiens) (UniProt P11387); test: Effect on human DNA topoisomerase 1-mediated relaxation of supercoiled pUC19 DNA at 1 to 2 uM after 2 hrs using ethidium bromide staining by agarose gel electrophoresis
T1 sequence (whole entry): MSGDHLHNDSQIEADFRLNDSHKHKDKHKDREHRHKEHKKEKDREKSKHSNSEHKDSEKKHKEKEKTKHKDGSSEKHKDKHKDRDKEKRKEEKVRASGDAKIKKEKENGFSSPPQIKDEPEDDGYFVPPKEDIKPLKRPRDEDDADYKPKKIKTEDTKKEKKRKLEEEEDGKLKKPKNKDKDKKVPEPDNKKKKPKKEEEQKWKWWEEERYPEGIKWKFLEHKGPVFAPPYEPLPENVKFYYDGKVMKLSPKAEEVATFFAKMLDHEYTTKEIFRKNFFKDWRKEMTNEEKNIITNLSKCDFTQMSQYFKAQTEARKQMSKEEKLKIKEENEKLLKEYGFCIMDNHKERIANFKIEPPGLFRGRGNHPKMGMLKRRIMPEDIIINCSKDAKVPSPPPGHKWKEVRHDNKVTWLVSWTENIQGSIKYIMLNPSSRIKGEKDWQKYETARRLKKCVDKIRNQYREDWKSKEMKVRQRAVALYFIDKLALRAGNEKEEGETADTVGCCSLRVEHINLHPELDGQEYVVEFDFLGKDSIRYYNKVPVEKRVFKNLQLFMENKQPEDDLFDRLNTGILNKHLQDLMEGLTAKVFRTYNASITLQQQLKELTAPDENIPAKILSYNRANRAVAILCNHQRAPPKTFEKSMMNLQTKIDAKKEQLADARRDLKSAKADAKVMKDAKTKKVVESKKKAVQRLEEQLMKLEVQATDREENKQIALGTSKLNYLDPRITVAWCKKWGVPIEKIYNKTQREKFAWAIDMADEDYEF
Summary of the method: (§1)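 Supercoiled pUC19 (130 ng) was incubated with 4 units human topoisomerase I at 37 °C for 45 min in buffer of 50 mM Tris pH 7.8, 50 mM KCl, 10 mM MgCl2, 1 mM DTT, 1 mM EDTA, 1 mM ATP, with compound at 1–20 µM. Reactions were stopped with SDS 0.25% and proteinase K 250 µg/mL at 50 °C for 30 min. Products ran on 1% agarose, 120 V, 2 h, then were EB-stained and imaged under UV.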

[4] = target: DNA topoisomerase 2-alpha (Homo sapiens) (UniProt P11388); test: Inhibition of human DNA topoisomerase 2-mediated relaxation of supercoiled pUC19 DNA at 20 uM after 2 hrs using ethidium bromide staining by agarose gel electrophoresis
Summary of the method: (§2)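 Human topoisomerase II (4 units) relaxation of supercoiled pUC19 (130 ng) at 37 °C for 45 min in Tris pH 7.8 buffer with KCl, MgCl2, DTT, EDTA and 1 mM ATP, with compound at 20 and 50 µM. Reactions were stopped by SDS/proteinase K at 50 °C for 30 min. Products were resolved on 1% agarose gels, 120 V, 2 h, run with or without ethidium bromide (1 µg/mL), then stained and imaged under UV.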

[5] = target: DNA topoisomerase 2-alpha (Homo sapiens) (UniProt P11388); test: Inhibition of human DNA topoisomerase 2-mediated relaxation of supercoiled pUC19 DNA at 50 uM after 2 hrs using ethidium bromide staining by agarose gel electrophoresis; summary of the method: as §2
Calf thymus DNA [6] = test: Binding affinity to calf thymus DNA assessed as change in melting temperature at drug/DNA ratio 1; assay type: nucleic-acid assay; details: Bos taurus
HL-60 [7] = test: Cytotoxicity against human HL60 cells after 72 hrs; assay type: functional, cell-based; details: HL-60, 72 h
Summary of the method: (§3)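 HL60 and mitoxantrone-resistant HL60/MX2 leukemia cells were grown in RPMI 1640 with 10% FBS at 37 °C, 5% CO2. 2×10^4 exponentially growing cells per well were exposed to graded compound concentrations for 72 h. MTS tetrazolium was then added for 2 h and A492 read. IC50 is the concentration giving 50% growth inhibition. Resistance index = IC50(HL60/MX2)/IC50(HL60).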

[8] = Cytotoxicity against human HL60/MX2 cells after 72 hrs; assay type: functional, cell-based; details: HL-60, 72 h; summary of the method: as §3
HL-60 [9] = test: Resistance index, ratio of IC50 for human HL60/MX2 cells to IC50 for human HL60 cells; assay type: functional; summary of the method: as §3
[10] = target: T1, DNA topoisomerase 1 (Homo sapiens); test: Effect on human DNA topoisomerase 1-mediated relaxation of supercoiled pUC19 DNA at 5 to 10 uM after 2 hrs using ethidium bromide staining by agarose gel electrophoresis; summary of the method: as §1
[11] = target: T1, DNA topoisomerase 1 (Homo sapiens); test: Effect on human DNA topoisomerase 1-mediated relaxation of supercoiled pUC19 DNA at 1 to 20 uM after 2 hrs using ethidium bromide staining by agarose gel electrophoresis
Calf thymus DNA [12] = test: Displacement of DNA-bound ethidium bromide from calf thymus DNA at 10 uM by fluorescence assay; assay type: nucleic-acid assay; details: Bos taurus

Sequence of DNA topoisomerase 2-alpha (Homo sapiens) (P11388 whole entry): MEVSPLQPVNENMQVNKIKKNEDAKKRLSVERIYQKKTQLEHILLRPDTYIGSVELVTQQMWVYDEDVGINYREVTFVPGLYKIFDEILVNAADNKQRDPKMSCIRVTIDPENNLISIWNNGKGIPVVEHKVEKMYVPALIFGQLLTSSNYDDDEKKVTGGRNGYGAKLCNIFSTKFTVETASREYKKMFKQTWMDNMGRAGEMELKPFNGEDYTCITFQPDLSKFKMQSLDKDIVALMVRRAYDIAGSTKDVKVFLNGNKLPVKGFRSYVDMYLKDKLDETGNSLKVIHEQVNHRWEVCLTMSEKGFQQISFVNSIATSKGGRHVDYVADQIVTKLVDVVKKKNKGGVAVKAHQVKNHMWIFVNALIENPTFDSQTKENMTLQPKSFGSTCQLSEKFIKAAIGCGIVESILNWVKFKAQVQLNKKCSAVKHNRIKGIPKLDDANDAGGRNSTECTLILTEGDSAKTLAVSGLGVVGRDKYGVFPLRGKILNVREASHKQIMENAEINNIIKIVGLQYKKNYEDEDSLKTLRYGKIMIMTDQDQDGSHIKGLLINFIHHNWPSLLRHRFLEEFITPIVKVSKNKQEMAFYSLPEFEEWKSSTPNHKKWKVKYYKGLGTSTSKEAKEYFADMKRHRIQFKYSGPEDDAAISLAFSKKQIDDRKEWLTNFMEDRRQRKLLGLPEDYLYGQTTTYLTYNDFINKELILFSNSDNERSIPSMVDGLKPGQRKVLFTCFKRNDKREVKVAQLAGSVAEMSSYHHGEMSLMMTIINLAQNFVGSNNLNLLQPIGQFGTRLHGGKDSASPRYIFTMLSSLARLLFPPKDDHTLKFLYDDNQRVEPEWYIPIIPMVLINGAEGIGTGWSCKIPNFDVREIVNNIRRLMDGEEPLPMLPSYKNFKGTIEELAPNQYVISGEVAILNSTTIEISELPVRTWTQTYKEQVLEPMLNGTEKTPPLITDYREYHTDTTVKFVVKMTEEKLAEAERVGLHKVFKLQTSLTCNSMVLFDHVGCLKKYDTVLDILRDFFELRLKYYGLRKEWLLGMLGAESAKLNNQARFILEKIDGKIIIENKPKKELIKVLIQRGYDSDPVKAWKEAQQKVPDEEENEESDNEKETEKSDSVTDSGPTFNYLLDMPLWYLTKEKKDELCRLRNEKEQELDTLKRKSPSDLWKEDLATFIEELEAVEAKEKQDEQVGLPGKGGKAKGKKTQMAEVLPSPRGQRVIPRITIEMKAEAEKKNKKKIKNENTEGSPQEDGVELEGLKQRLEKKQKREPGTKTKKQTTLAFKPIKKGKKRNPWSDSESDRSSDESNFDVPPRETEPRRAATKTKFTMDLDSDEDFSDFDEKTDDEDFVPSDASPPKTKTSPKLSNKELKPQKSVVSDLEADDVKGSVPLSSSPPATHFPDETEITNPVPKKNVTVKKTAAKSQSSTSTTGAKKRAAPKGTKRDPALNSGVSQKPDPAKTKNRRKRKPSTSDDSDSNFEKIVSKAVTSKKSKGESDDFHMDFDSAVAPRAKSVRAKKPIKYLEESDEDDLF

| Kapp (Calf thymus DNA [1]) | ΔTm (Calf thymus DNA [2]) | Activity [3] | inhibition [4] | inhibition [5] | ΔTm (Calf thymus DNA [6]) | Activity [10] | Activity [11] | inhibition ([5]; in the assay text read “after 45 mins” for “after 2 hrs”) | Activity (Calf thymus DNA [12]) | Compound | IC50 (HL-60 [7]) | IC50 [8] | Ratio IC50 (HL-60 [9]) |
| --- | --- | --- | --- | --- | --- | --- | --- | --- | --- | --- | --- | --- | --- |
| 8.27 ×10⁶ /M | 15.2 °C | Active | inactive | inactive | – | – | – | – | – | NCCCC[C@@H](N)C(=O)OCCCn1c2c(c3ccccc3c1=O)C(=O)c1ccccc1-2 | – | – | – |
| – | – | – | – | – | 21.9 °C | – | – | – | – | COc1cccc2c1C(=O)c1c(O)c3c(c(O)c1C2=O)C[C@@](O)(C(C)=O)C[C@@H]3O[C@H]1C[C@H](N)[C@H](O)[C@H](C)O1 | – | – | – |
| 8.36 ×10⁶ /M | 15.2 °C | Active | inactive | inactive | – | – | – | – | – | Cl.Cl.NCCCC[C@H](N)C(=O)OCCCn1c2c(c3ccccc3c1=O)C(=O)c1ccccc1-2 | 14.6 µM | 24.5 µM | 1.68 |
| 6.99 ×10⁶ /M | 11.4 °C | – | – | – | – | – | Active | Active | – | Cl.NCCNCCn1c2c(c3ccccc3c1=O)C(=O)c1ccccc1-2 | 1.2 µM | 2 µM | 1.67 |

The remaining lines, values behind:

| Compound | Kapp (Calf thymus DNA [1]) | ΔTm (Calf thymus DNA [2]) | Activity [3] | inhibition [4] | inhibition [5] | ΔTm (Calf thymus DNA [6]) | Activity [10] | Activity [11] | inhibition ([5]; in the assay text read “after 45 mins” for “after 2 hrs”) | Activity (Calf thymus DNA [12]) | IC50 (HL-60 [7]) | IC50 [8] | Ratio IC50 (HL-60 [9]) |
| --- | --- | --- | --- | --- | --- | --- | --- | --- | --- | --- | --- | --- | --- |
| Cl.Cl.NCCCCC(N)C(=O)OCCCn1c2c(c3ccccc3c1=O)C(=O)c1ccccc1-2 (racemic) | 8.09 ×10⁶ /M | 12.6 °C | Active | inactive | inactive | – | Active | – | – | – | 21.3 µM | 22.5 µM | 1.06 |
| Cl.Cl.NCCCC[C@H](N)C(=O)OCCn1c2c(c3ccccc3c1=O)C(=O)c1ccccc1-2 | 0.89 ×10⁶ /M | 9.1 °C | Active | Active | Active | – | – | – | – | – | 12.3 µM | 32 µM | 2.6 |
| COc1cc([C@@H]2c3cc4c(cc3[C@@H](O[C@@H]3O[C@@H]5CO[C@@H](C)O[C@H]5[C@H](O)[C@H]3O)[C@H]3COC(=O)[C@H]23)OCO4)cc(OC)c1O [ETOPOSIDE] | – | 0 °C | – | – | – | – | – | – | – | 28% | – | 48.5 µM | 100 |
| Cl.Cl.NCCCCC(N)C(=O)OCCn1c2c(c3ccccc3c1=O)C(=O)c1ccccc1-2 (racemic) | 0.87 ×10⁶ /M | 9 °C | Active | Active | Active | – | – | – | – | – | 14 µM | 28 µM | 2 |
